How the values were obtained:
Type in all cases: functional
Meloidogyne incognita [1] = assay: Nematicidal activity against Meloidogyne incognita assessed as larval mortality at 1% drug concentration after 72 hrs
How it was run: (§1)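 Larvae were held in Petri dishes with test solutions diluted from stock to 1.0%, alongside a furadan standard and a distilled water control, at 28 ± 2 °C for up to 72 h. Each treatment was replicated twice. At 24, 48 and 72 h, one dish per treatment was scored for mortality under a stereomicroscope. Immobility was confirmed as irreversible by transfer to distilled water. Percent mortality was averaged over three replicates.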

Meloidogyne incognita [2] = assay: Nematicidal activity against Meloidogyne incognita assessed as larval mortality at 1% drug concentration after 24 hrs; how it was run: as §1
Meloidogyne incognita [3] = assay: Nematicidal activity against Meloidogyne incognita assessed as larval mortality at 1% drug concentration after 48 hrs; how it was run: as §1

SMILES | Activity (Meloidogyne incognita [1]) [%] | Activity (Meloidogyne incognita [2]) [%] | Activity (Meloidogyne incognita [3]) [%]
CC(=O)O[C@@H]1C[C@@H](C)[C@H](C)[C@H]2C3=CC[C@@H]4[C@]56CC[C@@](O)(OC5)C(C)(C)C6CC[C@@]4(C)[C@]3(C)CC[C@]21C(=O)O (some centres not stated) [CAMARINIC ACID] | 100 | 100 | 100
CNC(=O)Oc1cccc2c1OC(C)(C)C2 [CARBOFURAN] | 100 | 100 | 100
COc1ccc(-c2cc(=O)c3c(O)c(OC)c(O[C@@H]4O[C@H](COC(C)=O)[C@@H](O)[C@H](O)[C@H]4O)cc3o2)cc1 [LANTANONE] | 95 | 90 | 95
COc1ccc(-c2cc(=O)c3c(O)c(OC)c(O[C@@H]4O[C@H](CO)[C@@H](O)[C@H](O)[C@H]4O)cc3o2)cc1 [LINAROSIDE] | 90 | 85 | 90
